Results on four molecules are retold here after ChEMBL document CHEMBL1158082, “Cytotoxic hypothemycin analogues from Hypomyces subiculosus” (J Nat Prod, 2006).

Bounds are passed on as bounds.

Common to all, as to assay type: functional, cell-based
The subject of one experiment is SK-OV-3. The experiment is described as follows: Cytotoxicity against human SKOV3 cells. The method, boiled down: (§1)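 Cells were kept in McCoy's 5A with 10% FBS and 2 mM L-glutamine at 37 °C and 5% CO2. About 4000 cells per well were plated and left to adhere overnight. Compounds from 50 mM DMSO stocks were diluted in medium (dilution series 100 µM to 0.1 pM, before addition) and added in duplicate. After 72 h, viability was read by CellTiter-Glo luminescence at room temperature.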

A further experiment deals with COLO-829. The experiment is described as follows: Cytotoxicity against human COLO829 cells. The method, boiled down:
as §1

The next experiment deals with HT-29. As to the kind of experiment: Cytotoxicity against human HT-29 cells. Summed up:
as §1

By IC50 is commonly meant the point on the concentration scale where inhibition reaches its midpoint. As to `COc1cc(O)c2c(c1)[C@H]1O[C@@H]1CCCC(=O)CCC[C@H](C)OC2=O`, the IC50 in the experiment on SK-OV-3 is above 100000 nM.
For `C[C@H]1C/C=C/[C@@H](O)[C@@H](O)CC[C@H]2O[C@@H]2c2cc(O)cc(O)c2C(=O)O1`, the IC50 with COLO-829, in the experiment with HT-29 and in the experiment with SK-OV-3 was above 100000 nM each time.
Consider `C[C@H]1C/C=C\C(=O)[C@@H](O)[C@@H](O)C[C@H]2O[C@@H]2c2cc(O)cc(O)c2C(=O)O1`, for which the values for the IC50 in the experiment on COLO-829, with HT-29 and with SK-OV-3 were 38 nM, 100 nM and 1800 nM, respectively.
Take `COc1cc(O)c2c(c1)[C@H]1O[C@@H]1C[C@H](O)[C@H](O)C(=O)/C=C\C[C@H](C)OC2=O` [HYPOTHEMYCIN]: the IC50 in the experiment on COLO-829 came out at 70 nM; in the experiment with HT-29 it was 150 nM; in the experiment on SK-OV-3, 5900 nM.
